Laboratory results from ChEMBL document CHEMBL1124843, “Water-soluble renin inhibitors: design of a subnanomolar inhibitor with a prolonged duration of action” (J Med Chem, 1990).
Converted amounts (≈) assume the structure as drawn.

Assays:
[1] = Log P value at the pH of 6.5; type: physicochemical; details: octanol/water, pH 6.5; read-out: LogD6.5
Outline: (§1)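 Octanol/water partition. Inhibitor (0.3–0.5 mg) was dissolved in 1.00 mL octanol, and 200 μL was added to 5.00 mL buffer: 0.1 M PIPES pH 6.5 or 0.1 M HEPES pH 7.4. Samples were shaken 2 h and centrifuged, and both phases were diluted and quantified by HPLC. P was calculated from peak areas × dilution factors.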

[2] = Log P value at the pH of 7.4; type: physicochemical; details: octanol/water, pH 7.4; read-out: LogD7.4; outline: as §1
Renin [3] = molecular target: T1, Renin (Homo sapiens, UniProt P00797); experiment: Inhibitory activity against purified human renal renin at pH 6.5; type: functional
T1 sequence (P00797 whole entry): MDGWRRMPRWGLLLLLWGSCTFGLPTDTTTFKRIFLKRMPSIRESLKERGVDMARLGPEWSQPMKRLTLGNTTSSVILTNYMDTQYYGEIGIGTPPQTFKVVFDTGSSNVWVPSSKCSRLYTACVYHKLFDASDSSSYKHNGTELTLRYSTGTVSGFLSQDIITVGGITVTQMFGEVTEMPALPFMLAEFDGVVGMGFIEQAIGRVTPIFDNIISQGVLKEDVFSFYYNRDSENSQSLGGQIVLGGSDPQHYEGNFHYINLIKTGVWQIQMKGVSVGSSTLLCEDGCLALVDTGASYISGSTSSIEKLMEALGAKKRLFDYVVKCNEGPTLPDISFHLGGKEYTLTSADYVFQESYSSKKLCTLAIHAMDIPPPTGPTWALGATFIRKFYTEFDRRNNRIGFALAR

Renin [4] = molecular target: T1, Renin; experiment: Inhibitory activity against human plasma renin at pH 7.4; type: functional, cell-free
[5] = Solubility at 37 degree C and pH of 7.4; type: physicochemical; details: pH 7.4; read-out: S
[6] = % change in blood pressure when administarted intravenously.; type: ADME; details: iv
Outline: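 Anesthetized, salt-depleted cynomolgus monkeys, 0.1 mg/kg iv bolus (n = 5). Maximum % change in mean arterial pressure taken from the T = 0 baseline. […] Values are mean ± SE.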

[7] = molecular target: Renin (Macaca fascicularis); experiment: Inhibitory activity against monkey plasma renin at pH 7.4
[8] = Plasma level when given intraduodenally to anesthetized rats (systemic) at 10 min; type: ADME, organism-based; details: rat, read-out: Plasma level
Outline: (§2)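 Anesthetized rats (n = 4) received unlabelled drug intraduodenally at 10 mg/kg. Portal and systemic blood were sampled at 10 and 30 min. Plasma drug levels were determined by a renin inhibition assay. Values are mean ± SE.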

[9] = Plasma level when given intraduodenally to anesthetized rats (systemic) at 30 min; type: ADME, organism-based; details: rat, read-out: Plasma level; outline: as §2
[10] = Plasma level when given intraduodenally to anesthetized rats from portal sample at 10 min; type: ADME, organism-based; details: rat, read-out: Plasma level; outline: as §2
[11] = Plasma level when given intraduodenally to anesthetized rats from portal sample at 30 min; type: ADME, organism-based; details: rat, read-out: Plasma level; outline: as §2
Rattus norvegicus [12] = experiment: Excretion of radiolabeled [14C]-21 in rats when administered intravenously at the dose of 1.0 mg/kg; type: ADME, organism-based; design: dose 1 mg/kg, route intravenous; details: in vivo, iv
Outline: (§3)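 Rats got [14C]-labelled inhibitor (label at oxazolidinone carbonyl), 1 mg/kg orally or intravenously. Urine and feces were collected over 72 h. Feces were homogenized in 70% aqueous ethanol and aliquots burned in a sample oxidizer. Total radioactivity was counted by liquid scintillation with internal-standard quench correction and expressed as % of dose. Mean ± SE, n = 2.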

Rattus norvegicus [13] = experiment: Excretion of radiolabeled [14C]-21 in rats when administered orally at the dose of 1.0 mg/kg; type: ADME, organism-based; design: dose 1 mg/kg, route oral; details: in vivo, po; outline: as §3
Rattus norvegicus [14] = experiment: metabolic profile radiolabeled [14C]-21 in rats when administered intravenously at the dose of 1.0 mg/kg; type: ADME, organism-based; design: dose 1 mg/kg, route intravenous; details: in vivo, iv
Outline: (§4)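 Rats were dosed orally or iv at 1 mg/kg with 14C-labelled drug. Urine and fecal samples were profiled by C-18 HPLC with a linear 15–50% aqueous acetonitrile gradient containing 0.1% TFA. Peaks were tentatively identified by retention time against reference standards, using 215 nm absorbance or radioactivity. Results are given as % of 14C dose, mean ± SE, n = 2.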

Rattus norvegicus [15] = experiment: metabolic profile radiolabeled [14C]-21 in rats when administered orally at the dose of 1.0 mg/kg; type: ADME, organism-based; design: dose 1 mg/kg, route oral; details: in vivo, po; outline: as §4

SMILES	logD [1]	logD [2]	IC50 (Renin [3]) [nM]	IC50 (Renin [4]) [nM]	solubility [5] [mM]	further results
CCN1C[C@@H]([C@H](O)[C@H](CC2CCCCC2)NC(=O)[C@H](Cc2cnc[nH]2)NC(=O)[C@@H](CC(=O)N(C)CCOCOC)Cc2ccccc2)OC1=O	2.28	2.49	0.49	1.1	–	–
CCN1C[C@@H]([C@H](O)[C@H](CC2CCCCC2)NC(=O)[C@H](Cc2cnc[nH]2)NC(=O)[C@H](Cc2ccc(OC)cc2)NC(=O)N2C[C@H](OCOCCOC)[C@H](OCOCCOC)C2)OC1=O	1.58	1.67	8.5	26	–	–
CCN1C[C@@H]([C@H](O)[C@H](CC2CCCCC2)NC(=O)[C@H](Cc2cnc[nH]2)NC(=O)[C@H](Cc2ccc(OC)cc2)NC(=O)N(C)CC(O)CO)OC1=O (stereo partly drawn)	1.2	1.42	7.9	46	–	–
CCN1C[C@@H]([C@H](O)[C@H](CC2CCCCC2)NC(=O)[C@H](Cc2c[nH]cn2)NC(=O)[C@H](Cc2ccc(OC)cc2)NC(=O)N(C)CCOCOC)OC1=O	2.08	2.3	4.6	27	2.1 (≈ 1530 µg/mL)	–
CCN1C[C@@H]([C@H](O)[C@H](CC2CCCCC2)NC(=O)[C@H](Cc2cnc[nH]2)NC(=O)[C@@H](CC(=O)N2C[C@H](OCOCCOC)[C@H](OCOCCOC)C2)Cc2ccccc2)OC1=O	1.56	1.87	1.6	7.3	8.7 (≈ 7470 µg/mL)	–
CCN1C[C@@H]([C@H](O)[C@H](CC2CCCCC2)NC(=O)[C@H](Cc2cnc[nH]2)NC(=O)[C@@H](CC(=O)N(C)CCO)Cc2ccccc2)OC1=O	1.74	1.94	0.85	2.5	5.2 (≈ 3410 µg/mL)	–
CCN1C[C@@H]([C@H](O)[C@H](CC2CCCCC2)NC(=O)[C@H](Cc2c[nH]cn2)NC(=O)[C@H](Cc2ccc(OC)cc2)NC(=O)N(C)CCOCOCCOC)OC1=O	1.83	2.03	1.7	14	–	–
CCN1C[C@@H]([C@H](O)[C@H](CC2CCCCC2)NC(=O)[C@H](Cc2cnc[nH]2)NC(=O)[C@@H](CC(=O)N(C)CCOC)Cc2ccccc2)OC1=O	2.29	2.45	0.59	1.5	3.4 (≈ 2270 µg/mL)	–
CCN1C[C@@H]([C@H](O)[C@H](CC2CCCCC2)NC(=O)[C@H](Cc2c[nH]cn2)NC(=O)[C@H](Cc2ccc(OC)cc2)NC(=O)N2C[C@@H](O)[C@@H](O)C2)OC1=O	0.91	1.22	6.9	8.7	–	–
CCN1C[C@@H]([C@H](O)[C@H](CC2CCCCC2)NC(=O)[C@H](Cc2cnc[nH]2)NC(=O)[C@H](Cc2ccc(OC)cc2)NC(=O)N2CCOCC2)OC1=O	1.91	2.11	3.4	9.6	5.9 (≈ 4120 µg/mL)	–
CCN1C[C@@H]([C@H](O)[C@H](CC2CCCCC2)NC(=O)[C@H](Cc2cnc[nH]2)NC(=O)[C@H](Cc2ccc(OC)cc2)NC(=O)N2C[C@H](OCOC)[C@H](OCOC)C2)OC1=O	1.94	2.06	12	59	–	–
CC(C)C(=O)N[C@@H](Cc1ccccc1)C(=O)N[C@@H](Cc1cnc[nH]1)C(=O)N[C@@H](CC1CCCCC1)[C@@H](O)[C@@H](O)CN=[N+]=[N-]	–	–	–	–	0.045 (≈ 26.9 µg/mL)	Change [6]: 18%; IC50 [7]: 0.29 nM
CCN1C[C@@H]([C@H](O)[C@H](CC2CCCCC2)NC(=O)[C@H](Cc2cnc[nH]2)NC(=O)[C@@H](CC(=O)N2CCOCC2)Cc2ccccc2)OC1=O	1.9	2.2	0.99	1.3	–	–
CCN1C[C@@H]([C@H](O)[C@H](CC2CCCCC2)NC(=O)[C@H](Cc2c[nH]cn2)NC(=O)[C@@H](CC(=O)N(C)CCOCOCCOC)Cc2ccccc2)OC1=O	1.89	2.21	–	–	5.4 (≈ 4010 µg/mL)	concentration at 10 min [8]: 1.6 ng/mL; concentration at 0.5 h [9]: 2.5 ng/mL; concentration at 10 min [10]: 360 ng/mL; concentration at 0.5 h [11]: 420 ng/mL; Dose (Rattus norvegicus [12]): 8.5%; Dose (Rattus norvegicus [13]): 1.9%; Change [6]: 43%; Dose (Rattus norvegicus [14]): 35%; Dose (Rattus norvegicus [15]): 73%
CCN1C[C@@H]([C@H](O)[C@H](CC2CCCCC2)NC(=O)[C@H](Cc2cnc[nH]2)NC(=O)[C@@H](CC(=O)N2C[C@H](OCOC)[C@H](OCOC)C2)Cc2ccccc2)OC1=O	2.08	2.31	2.7	11	4.5 (≈ 3470 µg/mL)	–
CCN1C[C@@H]([C@H](O)[C@H](CC2CCCCC2)NC(=O)[C@H](Cc2c[nH]cn2)NC(=O)[C@H](Cc2ccc(OC)cc2)NC(=O)C(C)C)OC1=O	2.67	2.85	1.7	9.9	0.37 (≈ 242 µg/mL)	–
